Reference: ChEMBL document CHEMBL1151794, “Synthesis and pharmacological evaluation of bis-3-(3,4-dichlorophenyl)acrylamide derivatives as glycogen phosphorylase inhibitors” (Bioorg Med Chem, 2008)

Assays:
[1] = biological target: T1, Glycogen phosphorylase, liver form (Homo sapiens, UniProt P06737); assay: Inhibition of human liver glycogen phosphorylase a in absence of glucose
T1 sequence (P06737 whole entry): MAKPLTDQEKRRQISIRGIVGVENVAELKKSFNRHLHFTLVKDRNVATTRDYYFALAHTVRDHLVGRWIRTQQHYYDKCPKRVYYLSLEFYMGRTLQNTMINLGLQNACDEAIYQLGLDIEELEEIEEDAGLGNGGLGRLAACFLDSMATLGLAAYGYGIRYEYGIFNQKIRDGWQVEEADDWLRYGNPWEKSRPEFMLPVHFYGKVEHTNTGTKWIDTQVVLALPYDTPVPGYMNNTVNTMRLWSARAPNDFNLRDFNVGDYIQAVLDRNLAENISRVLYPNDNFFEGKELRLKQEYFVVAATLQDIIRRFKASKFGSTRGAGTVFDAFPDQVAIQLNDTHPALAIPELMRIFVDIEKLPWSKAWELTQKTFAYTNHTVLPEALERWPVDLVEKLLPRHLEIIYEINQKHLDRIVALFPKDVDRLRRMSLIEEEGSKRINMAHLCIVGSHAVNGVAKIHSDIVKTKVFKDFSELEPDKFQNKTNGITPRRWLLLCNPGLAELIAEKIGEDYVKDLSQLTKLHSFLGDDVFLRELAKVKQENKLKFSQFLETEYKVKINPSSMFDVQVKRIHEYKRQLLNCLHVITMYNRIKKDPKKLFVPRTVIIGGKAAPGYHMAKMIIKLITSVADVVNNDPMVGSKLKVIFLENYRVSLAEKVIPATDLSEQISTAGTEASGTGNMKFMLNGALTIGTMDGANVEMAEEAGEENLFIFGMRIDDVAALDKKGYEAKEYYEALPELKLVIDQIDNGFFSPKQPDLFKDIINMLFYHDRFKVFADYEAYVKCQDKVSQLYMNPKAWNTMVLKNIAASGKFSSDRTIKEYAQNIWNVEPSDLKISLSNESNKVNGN

[2] = biological target: T1, Glycogen phosphorylase, liver form; assay: Inhibition of human liver glycogen phosphorylase a in presence of glucose
How it was run: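 Recombinant human liver GPa assayed in the forward direction by NADPH formation, coupled through phosphoglucomutase (77 U/L) and glucose-6-phosphate dehydrogenase (385 U/L). Conditions: pH 6.8 phosphate buffer with 45 mM KH2PO4, β-NADP, glucose 1,6-bisphosphate, 0.24% glycogen and 10.85 mM glucose. Compounds were added in DMSO before the enzyme; DMSO served as blank and caffeine as positive control. Enzyme addition started the reaction; IC50 was derived by logistic regression.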

[3] = biological target: T2, Glycogen phosphorylase, liver form (Homo sapiens) (UniProt P06737); assay: Inhibition of human liver glycogen phosphorylase a in absence of glucose at 10 uM
T2 sequence (whole entry): T1 sequence (P06737 whole entry)

Row | IC50 [1] | IC50 [2] | inhibition [3] | SMILES
1 | 20000 nM | – | – | O=C(/C=C/c1ccc(Cl)c(Cl)c1)NCCNC(=O)/C=C/c1ccc(Cl)c(Cl)c1
2 | 420 nM | 43 nM | – | O=C(/C=C/c1ccc(Cl)c(Cl)c1)NCCCCNC(=O)/C=C/c1ccc(Cl)c(Cl)c1
3 | 33000 nM | – | – | O=C(/C=C/c1ccc(Cl)c(Cl)c1)NCCCCCCCCNC(=O)/C=C/c1ccc(Cl)c(Cl)c1
4 | – | – | 36% | O=C(/C=C\c1ccc(Cl)c(Cl)c1)NCCCCCNC(=O)/C=C\c1ccc(Cl)c(Cl)c1
5 | 11000 nM | – | – | O=C(/C=C/c1ccc(Cl)c(Cl)c1)NCCCCCCCNC(=O)/C=C/c1ccc(Cl)c(Cl)c1
6 | 18000 nM | – | – | O=C(/C=C/c1ccc(Cl)c(Cl)c1)NCCCCCCNC(=O)/C=C/c1ccc(Cl)c(Cl)c1
7 | 430 nM | 26 nM | – | O=C(/C=C/c1ccc(Cl)c(Cl)c1)NCCOCCNC(=O)/C=C/c1ccc(Cl)c(Cl)c1
8 | 1500 nM | – | – | O=C(/C=C/c1ccc(Cl)c(Cl)c1)NCCS(=O)(=O)CCNC(=O)/C=C/c1ccc(Cl)c(Cl)c1

More lines, now with the values behind:

Row | SMILES | IC50 [1] | IC50 [2] | inhibition [3]
9 | CCCNC(=O)/C=C/c1ccc(Cl)c(Cl)c1 | – | – | 0%
10 | O=C(/C=C/c1ccc(Cl)c(Cl)c1)NCCCNC(=O)/C=C/c1ccc(Cl)c(Cl)c1 | 55000 nM | – | –
11 | CC(C)(C)OC(=O)N(CCNC(=O)/C=C/c1ccc(Cl)c(Cl)c1)CCNC(=O)/C=C/c1ccc(Cl)c(Cl)c1 | – | – | 48%
12 | O=C(/C=C/c1ccc(Cl)c(Cl)c1)NCC[S+]([O-])CCNC(=O)/C=C/c1ccc(Cl)c(Cl)c1 | 310 nM | 26 nM | –
13 | O=C(/C=C/c1ccc(Cl)c(Cl)c1)NCCNCCNC(=O)/C=C/c1ccc(Cl)c(Cl)c1 | – | – | 51%
14 | O=C(C#Cc1ccc(Cl)c(Cl)c1)NCCCCCNC(=O)C#Cc1ccc(Cl)c(Cl)c1 | 59000 nM | – | –
15 | O=C(/C=C/c1ccc(Cl)c(Cl)c1)NCCSCCNC(=O)/C=C/c1ccc(Cl)c(Cl)c1 | 450 nM | 12 nM | –
16 | O=C(/C=C/c1ccc(Cl)c(Cl)c1)NCCCCCNC(=O)/C=C/c1ccc(Cl)c(Cl)c1 | 260 nM | 23 nM | –
17 | O=C(CCc1ccc(Cl)c(Cl)c1)NCCCCCNC(=O)CCc1ccc(Cl)c(Cl)c1 | 45000 nM | – | –
